Data published in PMC8332596 (Clinical Pharmacokinetics, 2021).
Where two headings read alike, the source gives them in different places.

How the values were obtained:
[1] = cited from earlier work
[2] = once-weekly dulaglutide 1.5 mg; patients with T2D; cited from earlier work
[3] = Safety and tolerability after a single subcutaneous dose of tirzepatide 5 mg; format: in vivo, human; settings: single 5 mg SC
Procedure, shortened: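 Open-label phase I single-dose study in adults aged 18–85 y with BMI 19.0–40.0 kg/m2, grouped by MDRD eGFR. ESRD subjects were dialysed on high-flux polysulfone membranes. AEs were recorded at screening and on days 1, 2, 3, 4, 5, 8, 15 and ≥28. Glucose was checked predose, at 12–336 h and on day ≥28, with hypoglycaemia defined per ADA guidance. ISRs were assessed to 48 h. Labs (incl. amylase/lipase), vitals and ECGs were taken at set visits.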

[4] = dose range 0.5 to 15 mg, single-dose levels and steady state; cited from earlier work
[5] = Immunogenicity: antidrug antibodies in serum; format: in vivo, human; settings: single 5 mg SC, maximum of 30 days of ADA monitoring postdose
[6] = format: in vivo, human; settings: single 5 mg SC; for tmax median of differences (90% CI): Hodges–Lehmann; for tmax: median (range)
Procedure, shortened: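 Single SC 5 mg dose given on day 1. Plasma was drawn predose and at 8, 12, 24, 48, 72, 96, 168, 336 and 648 h, then stored at about −70 °C. Drug was immunoprecipitated and quantified by LC–high-resolution MS (HESI, positive ion) over 2.00–500.00 ng/mL. Noncompartmental analysis used actual times, trapezoidal AUClast and log-linear λz. Log AUC/Cmax ratios versus control came from ANOVA with 90% CI; tmax by Hodges–Lehmann.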

[7] = moderate renal impairment, N = 8
[8] = mild-to-moderate renal impairment

Q: Which “influence of the extent of renal impairment on PK” value [1] does the source give for dulaglutide here?
A: not influenced

Q: And the HbA1c reduction [2]?
A: ≤ 1.1%

Q: What about the body weight reduction [2] of the same compound?
A: ≤ 2.7 kg

Q: For `CC[C@H](C)[C@H](NC(=O)[C@H](CC(C)C)NC(=O)[C@H](Cc1c[nH]c2ccccc12)NC(=O)[C@H](CCC(N)=O)NC(=O)[C@@H](NC(=O)[C@H](Cc1ccccc1)NC(=O)[C@H](C)NC(=O)[C@H](CCCCNC(=O)COCCOCCNC(=O)COCCOCCNC(=O)CC[C@H](NC(=O)CCCCCCCCCCCCCCCCCCC(=O)O)C(=O)O)NC(=O)[C@H](CCC(N)=O)NC(=O)[C@H](C)NC(=O)[C@@H](NC(=O)[C@H](CCCCN)NC(=O)[C@H](CC(=O)O)NC(=O)[C@H](CC(C)C)NC(=O)C(C)(C)NC(=O)[C@@H](NC(=O)[C@H](CO)NC(=O)[C@H](Cc1ccc(O)cc1)NC(=O)[C@H](CC(=O)O)NC(=O)[C@H](CO)NC(=O)[C@@H](NC(=O)[C@H](Cc1ccccc1)NC(=O)[C@@H](NC(=O)CNC(=O)[C@H](CCC(=O)O)NC(=O)C(C)(C)NC(=O)[C@@H](N)Cc1ccc(O)cc1)[C@@H](C)O)[C@@H](C)O)[C@@H](C)CC)[C@@H](C)CC)C(C)C)C(=O)N[C@@H](C)C(=O)NCC(=O)NCC(=O)N1CCC[C@H]1C(=O)N[C@@H](CO)C(=O)N[C@@H](CO)C(=O)NCC(=O)N[C@@H](C)C(=O)N1CCC[C@H]1C(=O)N1CCC[C@H]1C(=O)N1CCC[C@H]1C(=O)N[C@@H](CO)C(N)=O` [tirzepatide], which “number of subjects with AEs related to tirzepatide” value (“number of subjects with AEs related” for short) ([3]; ESRD group (37.5%)) is on record?
A: 3

Q: And the Abdominal distention ([3]; ESRD, N = 8)?
A: 0 (0.0) n (%)

Q: And the Back pain ([3]; ESRD, N = 8)?
A: 0 (0.0) n (%)

Q: What about the Deaths ([3]; ESRD, N = 8) of the same compound?
A: 0 (0.0) n (%)

Q: And the Diarrhea ([3]; ESRD, N = 8)?
A: 0 (0.0) n (%)

Q: What about the Headache ([3]; ESRD, N = 8) of the same compound?
A: 0 (0.0) n (%)

Q: And the Nausea ([3]; ESRD, N = 8)?
A: 1 (12.5) n (%)

Q: What about the “Serious AEs” value ([3]; ESRD, N = 8) of the same compound?
A: 0 (0.0) n (%)

Q: And the “Treatment-emergent AEs” value ([3]; ESRD, N = 8)?
A: 3 (37.5) n (%)

Q: And the Vomiting ([3]; ESRD, N = 8)?
A: 2 (25.0) n (%)

Q: And the “alterations in laboratory, vital signs values, ECGs, or blood glucose monitoring” value ([3]; all groups)?
A: no clinically significant alterations

Q: And the severe hypoglycemic events ([3]; all groups)?
A: no severe hypoglycemic events

Q: And the “discontinuations due to AEs, serious AEs, deaths” value ([3]; all groups, 45 subjects)?
A: No discontinuations due to AEs, serious AEs, or deaths

Q: And the tolerability ([3]; all treatment groups)?
A: well-tolerated

Q: And the “injection-site reactions (ISRs)” value ([3]; assessed predose and 0, 6, 12, 24, 48 h postdose)?
A: No ISRs were reported

Q: What about the “number of subjects with AEs related” value ([3]; control group (7.1%)) of the same compound?
A: 1

Q: What about the “number of subjects with AEs related” value ([3]; mild renal impairment group (37.5%)) of the same compound?
A: 3

Q: What about the Abdominal distention ([3]; mild renal impairment, N = 8) of the same compound?
A: 0 (0.0) n (%)

Q: What about the Back pain ([3]; mild renal impairment, N = 8) of the same compound?
A: 1 (12.5) n (%)

Q: What about the Deaths ([3]; mild renal impairment, N = 8) of the same compound?
A: 0 (0.0) n (%)

Q: What about the Diarrhea ([3]; mild renal impairment, N = 8) of the same compound?
A: 1 (12.5) n (%)

Q: And the Headache ([3]; mild renal impairment, N = 8)?
A: 0 (0.0) n (%)

Q: What about the Nausea ([3]; mild renal impairment, N = 8) of the same compound?
A: 1 (12.5) n (%)

Q: And the “Serious AEs” value ([3]; mild renal impairment, N = 8)?
A: 0 (0.0) n (%)

Q: And the “Treatment-emergent AEs” value ([3]; mild renal impairment, N = 8)?
A: 3 (37.5) n (%)

Q: And the Vomiting ([3]; mild renal impairment, N = 8)?
A: 0 (0.0) n (%)

Q: And the “number of subjects with AEs related” value ([3]; moderate renal impairment group (37.5%))?
A: 3

Q: And the Abdominal distention [3, 7]?
A: 1 (12.5) n (%)

Q: What about the Back pain [3, 7] of the same compound?
A: 1 (12.5) n (%)

Q: And the Deaths [3, 7]?
A: 0 (0.0) n (%)

Q: What about the Diarrhea [3, 7] of the same compound?
A: 1 (12.5) n (%)

Q: What about the Headache [3, 7] of the same compound?
A: 0 (0.0) n (%)

Q: What about the Nausea [3, 7] of the same compound?
A: 0 (0.0) n (%)

Q: And the “Serious AEs” value [3, 7]?
A: 0 (0.0) n (%)

Q: What about the “Treatment-emergent AEs” value [3, 7] of the same compound?
A: 3 (37.5) n (%)

Q: And the Vomiting [3, 7]?
A: 0 (0.0) n (%)

Q: And the Abdominal distention ([3]; normal renal function, N = 14)?
A: 0 (0.0) n (%)

Q: And the Back pain ([3]; normal renal function, N = 14)?
A: 0 (0.0) n (%)

Q: And the Deaths ([3]; normal renal function, N = 14)?
A: 0 (0.0) n (%)

Q: What about the Diarrhea ([3]; normal renal function, N = 14) of the same compound?
A: 0 (0.0) n (%)

Q: And the Headache ([3]; normal renal function, N = 14)?
A: 1 (7.1) n (%)

Q: What about the Nausea ([3]; normal renal function, N = 14) of the same compound?
A: 0 (0.0) n (%)

Q: And the “Serious AEs” value ([3]; normal renal function, N = 14)?
A: 0 (0.0) n (%)

Q: What about the “Treatment-emergent AEs” value ([3]; normal renal function, N = 14) of the same compound?
A: 1 (7.1) n (%)

Q: And the Vomiting ([3]; normal renal function, N = 14)?
A: 0 (0.0) n (%)

Q: And the “treatment-related AEs” value ([3]; severe renal impairment group)?
A: No treatment-related AEs were reported

Q: And the Abdominal distention ([3]; severe renal impairment, N = 7)?
A: 0 (0.0) n (%)

Q: What about the Back pain ([3]; severe renal impairment, N = 7) of the same compound?
A: 0 (0.0) n (%)

Q: And the Deaths ([3]; severe renal impairment, N = 7)?
A: 0 (0.0) n (%)

Q: What about the Diarrhea ([3]; severe renal impairment, N = 7) of the same compound?
A: 0 (0.0) n (%)

Q: What about the Headache ([3]; severe renal impairment, N = 7) of the same compound?
A: 0 (0.0) n (%)

Q: And the Nausea ([3]; severe renal impairment, N = 7)?
A: 0 (0.0) n (%)

Q: What about the “Serious AEs” value ([3]; severe renal impairment, N = 7) of the same compound?
A: 0 (0.0) n (%)

Q: What about the “Treatment-emergent AEs” value ([3]; severe renal impairment, N = 7) of the same compound?
A: 0 (0.0) n (%)

Q: And the Vomiting ([3]; severe renal impairment, N = 7)?
A: 0 (0.0) n (%)

Q: What about the “dose dependence of PK” value [4] of the same compound?
A: linear and dose-proportional

Q: What about the “treatment-emergent antidrug antibodies (ADAs)” value [5] of the same compound?
A: No treatment-emergent ADAs were detected

Q: And the half-life ([6]; human, plasma, sc, 5 mg, t½, ESRD, n = 8, geometric mean (range))?
A: 151 h

Q: What about the “tmax median of differences (90% CI)” value ([6]; ESRD vs normal renal function) of the same compound?
A: 0.00 h

Q: And the tmax ([6]; ESRD, n = 8)?
A: 48.00 (24.00–96.00) h

Q: And the “relationship between exposure (Cmax, AUClast, AUC∞) and MDRD eGFR” value ([6]; linear regression, eGFR as continuous variable)?
A: did not show a relationship

Q: What about the “higher AUClast versus control” value ([6]; mild renal impairment group classified by CLCR (Cockcroft–Gault)) of the same compound?
A: 23%

Q: What about the “tmax median of differences (90% CI)” value ([6]; mild renal impairment vs normal renal function) of the same compound?
A: 0.00 h

Q: And the t½ ([6]; mild renal impairment, n = 8, geometric mean (range))?
A: 121 (94.6–138) h

Q: What about the tmax ([6]; mild renal impairment, n = 8) of the same compound?
A: 48.00 (12.00–96.00) h

Q: What about the “increase in AUCs versus normal renal function” value ([6]; moderate renal impairment group) of the same compound?
A: 25–29%

Q: What about the “geometric mean AUClast higher than control group” value ([6]; moderate renal impairment vs control, 90% CI 1.04–1.52) of the same compound?
A: 25%

Q: What about the “geometric mean AUC∞ higher than control group” value ([6]; moderate renal impairment vs control, 90% CI 1.07–1.56) of the same compound?
A: 29%

Q: For lixisenatide, which “differences in PK versus subjects with normal renal function” value [1, 8] is on record?
A: no significant differences

Q: And the drug exposure ([1]; severe renal impairment)?
A: may be increased

Q: For semaglutide, which “impact of renal impairment on plasma PK” value ([1]; oral) is on record?
A: lack of impact

Q: Which “PK versus subjects with normal renal function” value [1, 8] does the source give for liraglutide here?
A: not significantly altered

Q: Which “PK changes versus subjects with normal renal function” value ([1]; subcutaneous, mild-to-moderate renal impairment) does the source give for exenatide here?
A: clinically acceptable

Q: With albiglutide as the compound, how does the “PK versus subjects with normal renal function” value [1, 8] read?
A: not significantly altered
